Measured values pooled from the literature.
Protocols differ between the studies behind these lines.
PIK3CG: Phosphatidylinositol 4,5-bisphosphate 3-kinase catalytic subunit gamma isoform (PIK3CG, Homo sapiens, UniProt P48736)
Inositol-tetrakisphosphate 1-kinase: Inositol-tetrakisphosphate 1-kinase (Homo sapiens, UniProt Q13572)
PTGS2: Prostaglandin G/H synthase 2 (PTGS2, Homo sapiens, UniProt P35354)

target | test | setting | IC50 [µM] | Structure (SMILES)
PIK3CG | enzyme activity, inhibitor, ADP detection | – | 0.0076 | O=C1C(=Nc2ccccc2Br)c2ccccc2N1Cc1ccccc1
PIK3CG | enzyme activity, inhibitor, radiometric | – | 1.2 | CN(C)C(=O)c1cc2cnc(Nc3cncc(-c4ccc5c(=O)cc(N6CCOCC6)oc5c4)c3)nc2n1C1CCCC1
PIK3CG | enzyme activity, inhibitor, ADP detection | – | 0.00965 | O=C(CCc1ccc(Cl)cc1)N1C(=O)C(=Nc2ccc(Cl)cc2Br)c2ccccc21
Inositol-tetrakisphosphate 1-kinase | enzyme activity, inhibitor | – | 3.2 | Nc1ncnc2c1cnn2C1CCCCC1
PIK3CG | enzyme activity, inhibitor, ADP detection | – | 0.0934 | CCc1ccc(N=C2C(=O)Nc3ccccc32)cc1
Muscarinic acetylcholine receptor M3 (CHRM3, Homo sapiens, UniProt P20309) | ligand displacement, radioligand | cell membranes | 15.1 | O=C(CCNC(=O)CNC(=O)CC(c1ccccc1)(c1ccccc1)c1ccccc1)NCC1CCN(Cc2ccc(F)cc2)CC1
PIK3CG | enzyme activity, inhibitor, ADP detection | – | 0.00786 | COc1cc(N=C2C(=O)Nc3ccccc32)cc(OC)c1
PIK3CG | enzyme activity, inhibitor, radiometric | – | > 10 | COc1ccc(-c2cc(=O)c3cccc(Nc4ncc5cc(C(=O)N(C)C)n(C6CCCC6)c5n4)c3o2)cc1
Creatine kinase U-type, mitochondrial (CKMT1A, Homo sapiens, UniProt P12532) | enzyme activity, inhibitor, ADP detection | pH 8.5 | 3 | NC(=O)C1CN(C(=O)CCl)c2ccccc2O1 (centres unmarked)
PIK3CG | enzyme activity, inhibitor, ADP detection | – | 0.00111 | Cc1ccc(CN2C(=O)C(=Nc3cccc(Cl)c3)c3ccccc32)cc1
PIK3CG | enzyme activity, inhibitor, radiometric | – | > 10 | COc1ccc(-c2oc3cc(Nc4ncc5cc(C(=O)N(C)C)n(C6CCCC6)c5n4)ccc3c(=O)c2F)cc1
PTGS2 | enzyme activity, inhibitor | – | 2.64 | NS(=O)(=O)c1ccc(-n2nc(C(=O)NN3C(=O)c4ccccc4C3=O)cc2-c2ccccc2)cc1
Inositol-tetrakisphosphate 1-kinase | enzyme activity, inhibitor | – | 0.86 | Nc1ncnc2c1ncn2[C@@H]1O[C@H](CO)[C@@H](O)[C@@H]1F
PTGS2 | enzyme activity, inhibitor | – | 3.73 | NS(=O)(=O)c1ccc(-n2nc(-c3nnc(S)o3)cc2-c2ccccc2)cc1
PIK3CG | enzyme activity, inhibitor, radiometric | – | 6.03 | COc1ccc(-c2cc(=O)c3ccc(Nc4ncc5cc(C(=O)N(C)C)n(C6CCCC6)c5n4)cc3o2)cc1
PIK3CG | enzyme activity, inhibitor, ADP detection | – | 0.0186 | Cc1ccc(CN2C(=O)C(=Nc3c(C(C)C)cccc3C(C)C)c3ccccc32)cc1
Retinal dehydrogenase 2 (ALDH1A2, Homo sapiens, UniProt O94788) | enzyme activity, inhibitor, fluorescence | 15 min, pH 7.5 | < 10 | COc1nc2ccc(Br)cc2cc1[C@@H](c1ccccc1)[C@@](O)(CCN(C)C)c1cccc2ccccc12
PIK3CG | enzyme activity, inhibitor, ADP detection | – | 0.176 | O=C1Nc2ccccc2/C1=N/c1ccccc1Br
PIK3CG | enzyme activity, inhibitor, radiometric | – | 6.04 | CN(C)C(=O)c1cc2cnc(Nc3cccc(-c4cccc5c(=O)cc(N6CCOCC6)oc45)c3)nc2n1C1CCCC1
Inositol-tetrakisphosphate 1-kinase | enzyme activity, inhibitor, ADP detection | – | 2.9 | c1ccc(COc2[nH]cnc3ncnc2-3)cc1
PTGS2 | enzyme activity, inhibitor | – | 1.25 | CC(=NNC(=O)c1cc(-c2ccccc2)n(-c2ccc(S(N)(=O)=O)cc2)n1)c1ccc(Br)cc1
Inositol-tetrakisphosphate 1-kinase | enzyme activity, inhibitor | – | 1 | Nc1ncnc2c1ncn2C1CCCO1 (centres unmarked)
PIK3CG | enzyme activity, inhibitor, radiometric | – | 6.11 | CN(C)C(=O)c1cc2cnc(Nc3cncc(-c4cccc5c(=O)cc(N6CCOCC6)oc45)c3)nc2n1C1CCCC1
